Paper PMC6661244 (Investigative Radiology, 2019)
“Also recorded” adds a separate entry of the source.

Tests used:
[1] = Osmolality; assay type: physicochemical; details: 0.5-M solution; Guerbet measurements
Summary of the method: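 Vapour-pressure osmometry on a 0.5 M solution, triplicate readings. The osmometer was calibrated before each use with 100, 290 and 1000 mOsm/kg H2O standards.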

[2] = Viscosity; assay type: physicochemical; details: 0.5 M
Summary of the method: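 Cone-and-plate rotational rheometry (60 mm, 2° cone) on a 0.5 M solution at 37°C. Shear rate was recorded at applied stresses of 1–5 Pa, and viscosity was taken from the slope of stress versus shear rate.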

[3] = Nuclear magnetic relaxation dispersion; assay type: physicochemical
[4] = assay type: physicochemical; details: 2.5 mM GBCA and ZnCl2, phosphate buffer pH 7, 335 mM, 37°C, 0.47 T, up to 5 days
[5] = Metabolism: HPLC analysis of plasma and urine samples; assay type: in vivo; details: Beagle dogs, 0.2 mmol Gd/kg IV
Summary of the method: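 Urine and plasma from Beagle dogs given a 153Gd-labelled test compound (0.2 mmol Gd/kg IV) were analysed by radio-HPLC. Separation used a C18 column at 4°C, with detection by a flow scintillation analyser.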

[6] = test system: hepatic colorectal metastases; details: rats, 0.1 mmol Gd/kg intravenously, 9.4 T, compared with gadobutrol; cited from earlier work

O=C(CCC(C(=O)[O-])N1CCN(C(CCC(=O)NCC(O)CO)C(=O)[O-])Cc2cccc(n2)CN(C(CCC(=O)NCC(O)CO)C(=O)[O-])CC1)NCC(O)CO.[Gd+3] (centres unmarked) [Gadopiclenol, gadolinium chelate of 2,2′,2″-(3,6,9-triaza-1(2,6)-pyridinacyclodecaphane-3,6,9-triyl)tris(5-((2,3-dihydroxypropyl)amino)-5-oxopentanoic acid)]
Osmolality at 37°C at marketed concentration [1]: 843 mOsm/kg H2O
Viscosity at 37°C [2]: 7.6 mPa·s
Relaxivity r1 at 37°C ([3]; 3 T, in human serum, extrapolated from NMRD profiles): 11.6 mM⁻¹ s⁻¹
r1 relaxivity (NMRD profile) ([3]; 300 MHz, ie, 7 T field, water, 37°C): 10.68 mM⁻¹ s⁻¹
r1(t)/r1(t0) ratio over time in the presence of Zn^2+ and phosphate [4]: remained constant
Metabolites in plasma and urine samples (HPLC) [5]: No metabolites were found; also recorded: only unchanged gadopiclenol
Lesion enhancement [6]: significantly better lesions enhancement

CNC[C@H](O)[C@@H](O)[C@H](O)[C@H](O)CO.O=C([O-])CN1CCN(CC(=O)[O-])CCN(CC(=O)O)CCN(CC(=O)[O-])CC1.[Gd+3] [Gadoterate (Meglumine Salt), reference compound]
r1(t)/r1(t0) ratio over time in the presence of Zn^2+ and phosphate [4]: remained constant
